The values that follow come from ChEMBL document CHEMBL4138168, “Design and synthesis of novel thiobarbituric acid derivatives targeting both wild-type and BRAF-mutated melanoma cells” (Eur J Med Chem, 2018).

pIC50: −log10 of the molar value.

Format in all cases: functional, cell-based
One assay deals with UACC-903. The assay is described as follows: Cytotoxicity against human UACC-903 cells assessed as cell viability at 25 uM after 48 hrs by MTT assay relative to control. The settings on record: UACC-903, 48 h. In outline: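 MCF10A normal breast epithelial cells were kept in MEGM mammary epithelial medium; the cancer lines were in DMEM with 10% FBS, 37 °C. OD at 570 nm with 630 nm background, expressed relative to control.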
A general note: Formazan colour is commonly taken as a measure of viable cells.

The subject of a further assay is CHL-1. The assay is described as follows: Antiproliferative activity against human CHL-1 cells harboring wild type BRAF after 72 hrs by MTT assay. As to conditions: CHL-1, 72 h. In outline: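 Cells (CHL-1) cultured in DMEM with 10% FBS at 37 °C and treated with compound for 72 h. Viability measured by MTT uptake: 3 h with MTT, DMSO solubilisation, absorbance at 570 nm with 630 nm background subtraction. IC50 taken as the mean of triplicates from at least two independent experiments.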

The test system of the next assay is PANC-1. In words: Antiproliferative activity against human PANC1 cells after 48 hrs by MTT assay. As to conditions: PANC-1, 48 h. Put shortly: (§1)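 3,000 cells per well, grown at 37 °C (DMEM with 10% FBS and penicillin/streptomycin; HCT116 in McCoy's 5A). Cells exposed in triplicate to 0.5–25 μM compound for 48 h. MTT (5 mg/mL PBS stock) added for 3 h, formazan dissolved in DMSO, OD read at 570 nm minus 630 nm background. IC50 from non-linear regression of two independent experiments.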

A further assay has as its system MDA-MB-231. In words: Antiproliferative activity against ER/PR/HER2 deficient human MDA-MB-231 cells after 48 hrs by MTT assay. The settings on record: MDA-MB-231, 48 h. Put shortly:
as §1

The next assay has as its system HCT-116. The assay is described as follows: Antiproliferative activity against human HCT116 cells after 48 hrs by MTT assay. As to conditions: HCT-116, 48 h. Put shortly:
as §1

Another assay deals with MCF7. In words: Antiproliferative activity against human MCF7 cells expressing ER/PR/HER2 after 48 hrs by MTT assay. As to conditions: MCF7, 48 h. Put shortly:
as §1

`O=C1NC(=S)NC(=O)C1=C/C=C/C=C/c1ccccc1`: in the assay with UACC-903, the pIC50 (as a rule, the IC50 on a negative log10 scale, so that one unit is a factor of ten) was 5.19.

As for `CCN1C(=O)/C(=C\C=C\c2ccccc2)C(=O)NC1=S`, the pIC50 in the assay with CHL-1 was 5.21; with UACC-903 it was 5.10.

As to `C=CCN1C(=O)/C(=C\C=C\c2cccs2)C(=O)NC1=S`, the results for the pIC50 in the assay with CHL-1 and in the assay on UACC-903 were 5.12 and 5.17, respectively.

Turning to `CCN1C(=O)C(=C/C=C/c2ccccc2)C(=O)N(CC)C1=S`, the pIC50 in the assay with CHL-1 is 5.06; in the assay with UACC-903, 4.82.

Consider `O=C1NC(=[Se])NC(=O)C1=C/C=C/c1ccccc1`, for which the pIC50 was 5.03 with CHL-1 and 4.87 with UACC-903.

Turning to `O=C1NC(=[Se])NC(=O)C1=C/C=C/c1cccs1`, the pIC50 is 5.20 in the assay with CHL-1 and 5.11 in the assay with UACC-903.

For `C=CCN1C(=O)C(=C/C=C/c2ccco2)C(=O)N(CC=C)C1=S`, the pIC50 in the assay on CHL-1 was 5.10; with UACC-903, 4.75.

In the case of `C=CCN1C(=O)/C(=C\C=C\c2ccco2)C(=O)N(CC)C1=S`, the pIC50 in the assay on CHL-1 was 4.72; in the assay with UACC-903, 4.84.

Take `O=C1NC(=S)NC(=O)C1=C/C=C/c1cccc2ccccc12`: the pIC50 in the assay on UACC-903 is 5.38; in the assay with PANC-1 it was 5.10; in the assay on MDA-MB-231, 5.35; with HCT-116, 5.44.

For `C=CCN1C(=O)/C(=C\C=C\c2ccccc2)C(=O)N(CC)C1=S`, the pIC50 in the assay with UACC-903 is 4.68.

`CCN1C(=O)/C(=C\C=C\c2ccco2)C(=O)NC1=S`: the pIC50 in the assay with CHL-1 was 4.86; with UACC-903 it was 4.79.

Take `CCN1C(=O)C(=C/C=C/c2ccco2)C(=O)N(CC)C1=S`: the results for the pIC50 with CHL-1 and with UACC-903 were 5.07 and 4.73, respectively.

As to `C=CCN1C(=O)C(=C/C=C/c2ccccc2)C(=O)N(CC=C)C1=S`, the pIC50 in the assay with CHL-1 is 5.09; in the assay with UACC-903 it was 4.74.

For the molecule `C=CCN1C(=O)/C(=C\C=C\c2cccs2)C(=O)N(CC)C1=S`, the pIC50 in the assay on UACC-903 was 5.21.

For `O=C1NC(=S)NC(=O)C1=C/C=C/c1ccco1`, the pIC50 with CHL-1 was 5.07; with UACC-903 it was 5.10; with PANC-1, 4.61; in the assay with MDA-MB-231 it was 4.78; in the assay with MCF7 it was 4.55; in the assay on HCT-116 it was 4.70.

`CCN1C(=O)/C(=C\C=C\c2cccs2)C(=O)NC1=S`: the pIC50 in the assay on UACC-903 is 5.34; in the assay with PANC-1, 4.69; in the assay on MDA-MB-231 it was 5.07; in the assay on MCF7, 4.62; with HCT-116, 5.08.

Regarding `CCN1C(=O)/C(=C/C=C/c2cccc3ccccc23)C(=O)NC1=S`, in the assay on UACC-903, the pIC50 was 4.63.

As for `O=C1NC(=S)NC(=O)C1=C/C=C/c1cccnc1`, the pIC50 in the assay on UACC-903 was 4.74.

`CN1C(=O)/C(=C\C=C\c2cccs2)C(=O)NC1=S`: the pIC50 is 5.33 with CHL-1; 5.26 in the assay on UACC-903; 4.68 with PANC-1; 5.07 in the assay on MDA-MB-231; 4.63 in the assay with MCF7; 4.74 in the assay on HCT-116.

In the case of `O=C1NC(=[Se])NC(=O)C1=C/C=C/c1ccco1`, the pIC50 in the assay with CHL-1 was 5.01; in the assay with UACC-903, 5.64.

On to `CCN1C(=O)\C(=C/C=C/C=C/c2ccco2)C(=O)NC1=S`, for which the pIC50 in the assay on UACC-903 was 5.12.

Regarding `O=C1NC(=S)NC(=O)C1=C/C=C/c1ccccc1`, the pIC50 in the assay with CHL-1 is 4.97; in the assay with UACC-903, 5.04.
